Reference: PubChem BioAssay
Calls of active or inactive are those of the source.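 How the source made its calls, unless noted: active means inhibition above 20% together with a positive visual image hit; inconclusive means visual image hit but inhibition not above 20%; inactive means no visual image hit.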

Legend:
[1] = inhibitors of TNFa-induced NFkB p65 translocation, primary screen, imaging, HUVEC, MLSMR starter and 10KST1 sets (AID 438); conditions: HUVEC TNFa-induced p65 nuclear translocation; cell count: measured here: nuclei count (cytotoxicity indicator), at 2.08 µM; inhibition: at 2 µM, stronger effect = higher value, 0% TNFa-plus-vehicle, 100% no-TNFa wells;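 further: compound added about 3h40 before a 20 min TNFalpha stimulation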;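 on inhibition: signal is the nuclear over cytoplasmic p65 intensity ratio per well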
[2] = endothelial E-selectin expression blockers – imaging, HUVEC, immunofluorescence, MLSMR starter and 10KST1 sets, primary screen (AID 487;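 active means visually confirmed hit in the image check and inhibition above 20%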;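 on inhibition: signal is fraction of cell area covered by stained E-selectin grains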;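 on nuclei count: 100% = median nuclei count of all wells on the same plate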); conditions: HUVEC TNFalpha-induced E-selectin immunofluorescence imaging, at 2 µM; inhibition: stronger effect = higher value; nuclei count: measured here: cell number, toxicity
[3] = Primary imaging screen for DUSP6 inhibitors that restore phospho-Erk in transfected HeLa cells, chemical complementation (AID 609;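 active means compounds giving at least 50% inhibition in the cell-based MKP-3 phosphatase rescue imaging test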;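 on inhibition: phospho-Erk level distribution per well compared with pooled transfected vehicle control wells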); conditions: HeLa MKP-3 transfected, phospho-Erk imaging KS statistic, at 10 µM, cells stimulated with TPA for 15 min
[4] = molecular target: Dual specificity protein phosphatase 6 (Homo sapiens) (UniProt Q16828); test: as above; conditions: HeLa MKP-3 transfected, phospho-Erk imaging KS statistic; at 10 µM; stronger effect = higher value; cells stimulated with TPA for 15 min
[5] = molecular target: Voltage-gated potassium channel subunit beta-2 (Rattus norvegicus) (UniProt P62483); test: inhibitors of rat Kvbeta2 reductase activity – biochemical, NADPH fluorescence, primary screen (AID 622;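 active means fluorescence slope higher than the sample average by over 3 SD, cut at about -0.22 in these data, passing the limit was not always enough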;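 further: slope of raw intensity against log time taken from 70 to 1610 s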); conditions: recombinant KvBeta, 4-cyanobenzaldehyde reduction, at 10 µM, stronger effect = higher value
[6] = molecular target: Voltage-gated potassium channel subunit beta-2 (Rattus norvegicus) (UniProt P62483); test: enhancers of rat Kvbeta2 NADPH turnover – biochemical, NADPH fluorescence, primary screen (AID 623;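 active means NADPH fluorescence slope more negative than the mean of all samples by about 3 SD, 99.7% confidence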;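 further: fluorescence intensity change per second fitted from 20 to 320 s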); conditions: Recombinant KvBeta, NADPH fluorescence decrease slope, 10 min; at 10 µM; stronger effect = lower value
[7] = molecular target: Muscarinic acetylcholine receptor M4 (Homo sapiens) (UniProt P08173); test: M4-linked GIRK flux change, two-sided – cell-based, HEK293 M4/GIRK, thallium flux, BTC-AM, M4 allosteric agonist project, primary screen (AID 625;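 active means fluorescence slope after compound addition differing from the mean of all tested samples at 99.7% confidence, mostly higher but some lower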;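 further: thallium influx through GIRK channels coupled to M4 in HEK293 cells with BTC-AM dye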); conditions: at 10 µM, actives lie on both sides
Method in brief: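 Material: HEK293 cells with M4 receptor and GIRK channels; Times: cells overnight at 37 °C, BTC-AM loading 1 h, reads 2 min total; Technique: kinetic BTC-AM fluorescence sampled at 1 Hz, 10 s pre-addition baseline; Read-out basis: slope over 15–24 s of trace normalized to starting intensity; Controls: carbachol positive, DMSO negative.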

[8] = inhibitors of larval lipid processing in zebrafish, primary screen, whole organism, PED6 fluorescence, gall bladder and intestine (AID 686;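 active means a full or partial loss of lipid-probe fluorescence in the fish gall bladder, intestine or both, judged by eye; inactive means no fluorescence loss, or compound toxic to the fish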;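 further: larvae 5 to 7 days old with five fish per well; signal comes from phospholipase A2 cleavage of quenched PED6 carried via bile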); conditions: Zebrafish larvae PED6 lipid processing, fluorescence scoring; screened at 20 µM (by protocol)
Method in brief: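 Incubation: overnight exposure of larvae to compound plus PED6 / Test system: live zebrafish larvae aged 5-7 days, whole organism / Amount: 5 larvae per well / Read-out basis: visual per-well fluorescence inhibition score / Signal: visual fluorescence microscopy scoring of gall bladder, gut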

[9] = loss of swimming-algae plug formation – whole organism, Chlamydomonas reinhardtii, WT vs cilia-less mutant, absorbance, 96-well, primary screen (AID 463189;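 active means inhibition at or above 50% relative to wild type and mutant plate controls; inactive means inhibition below 50%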;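 further: 0% = wild type cc124 cells in DMSO and 100% = ciliumless bld1 mutant cells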); conditions: Chlamydomonas reinhardtii gravitaxis, OD600 absorbance, 2 days; at 10 µM; stronger effect = higher value
[10] = measured here: cell density z-score
[11] = measured here: nuclear c-Myc green intensity z-score
[12] = measured here: nuclear pErk red intensity z-score, stronger effect = higher value

Chain of Voltage-gated potassium channel subunit beta-2 (Rattus norvegicus) (P62483 whole entry, looked up): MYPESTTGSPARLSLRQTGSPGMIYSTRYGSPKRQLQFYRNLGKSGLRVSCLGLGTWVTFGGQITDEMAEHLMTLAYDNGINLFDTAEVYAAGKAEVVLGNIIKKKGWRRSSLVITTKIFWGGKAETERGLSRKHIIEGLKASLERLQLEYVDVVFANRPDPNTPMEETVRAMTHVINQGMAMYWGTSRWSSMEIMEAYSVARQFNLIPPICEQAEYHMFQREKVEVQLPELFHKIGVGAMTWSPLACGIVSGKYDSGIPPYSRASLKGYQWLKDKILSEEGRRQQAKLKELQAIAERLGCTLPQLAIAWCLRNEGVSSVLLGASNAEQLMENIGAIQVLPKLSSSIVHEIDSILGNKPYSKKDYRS
Chain of Dual specificity protein phosphatase 6 (Homo sapiens) (Q16828 whole entry, looked up): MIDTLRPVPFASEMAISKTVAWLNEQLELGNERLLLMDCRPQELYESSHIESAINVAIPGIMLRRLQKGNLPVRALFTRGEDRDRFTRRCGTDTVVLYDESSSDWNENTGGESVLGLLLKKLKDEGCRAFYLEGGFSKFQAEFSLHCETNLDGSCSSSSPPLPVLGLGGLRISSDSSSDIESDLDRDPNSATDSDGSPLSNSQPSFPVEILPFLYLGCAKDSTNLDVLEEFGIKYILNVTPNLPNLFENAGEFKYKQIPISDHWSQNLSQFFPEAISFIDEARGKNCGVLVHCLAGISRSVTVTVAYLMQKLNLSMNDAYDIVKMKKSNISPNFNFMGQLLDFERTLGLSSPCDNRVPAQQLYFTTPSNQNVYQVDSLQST
Chain of Muscarinic acetylcholine receptor M4 (Homo sapiens) (P08173 whole entry, looked up): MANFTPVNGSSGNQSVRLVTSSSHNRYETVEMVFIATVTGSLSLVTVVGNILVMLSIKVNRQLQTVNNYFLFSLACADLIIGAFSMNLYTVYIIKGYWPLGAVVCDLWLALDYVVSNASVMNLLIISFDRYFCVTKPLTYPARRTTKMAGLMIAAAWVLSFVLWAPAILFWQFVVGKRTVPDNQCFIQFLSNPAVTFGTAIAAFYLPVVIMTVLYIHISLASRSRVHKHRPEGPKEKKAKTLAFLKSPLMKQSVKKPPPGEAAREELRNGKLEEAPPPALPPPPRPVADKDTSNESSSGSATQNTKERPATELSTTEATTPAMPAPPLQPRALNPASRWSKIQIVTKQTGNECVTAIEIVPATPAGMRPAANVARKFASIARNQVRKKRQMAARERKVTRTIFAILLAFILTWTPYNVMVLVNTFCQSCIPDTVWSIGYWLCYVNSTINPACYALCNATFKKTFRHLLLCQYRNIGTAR

Compound | cell count [1] | inhibition [1] | inhibition [2] | nuclei count [2] [%] | z-score [3, 10] | z-score [3, 11] | z-score [3, 12] | inhibition [4] | fluorescence slope [5] | NADPH fluorescence slope [6] | fluorescence slope [7] | outcome [8] | inhibition [9]
CCC(=O)Nc1nc(C)c(Oc2ccccc2)c(=O)[nH]1 | 696 | -5.5% (inactive) | 34.5% (inactive) | 151 | -0.359 | -0.286 | 0.522 | -9.53% (inactive) | -0.412 (inactive) | -4.2e-05 (inactive) | 0.00483 (inactive) | inactive | 2.71% (inactive)
CCN(CC)C(=O)CSc1nc2ccccc2c(=O)n1CC1CCCCC1 | 355 | -2.2% (inactive) | 4% (inactive) | 108 | -1.94 | 0.923 | -0.374 | 1.42% (inactive) | -0.484 (inactive) | 5.7e-06 (inactive) | 0.00498 (inactive) | inactive | 7.22% (inactive)
N#Cc1ccc(-c2ccc(OCC(O)Cn3nnc4ccccc43)cc2)cc1 (stereo unspecified) | 528 | -15.6% (inactive) | -19.3% (inactive) | 116 | -2.55 | 0.882 | 0.638 | 5.42% (inactive) | -0.422 (inactive) | -6e-06 (inactive) | 0.00426 (inactive) | inactive | 52.4% (active)
CCOC(=O)CSc1nc(N2CCOCC2)c2c(c1C#N)CC(C)(C)N(C)C2 | 531 | -4.6% (inactive) | -19.7% (inactive) | 102 | -0.379 | 0.944 | -0.77 | 1.42% (inactive) | -0.505 (inactive) | 4.1e-05 (inactive) | 0.00477 (inactive) | inactive | 33.8% (inactive)
O=C1C(=O)N(Cc2cccnc2)C(c2ccccn2)/C1=C(/O)c1ccc(F)cc1 (stereo unspecified) | 327 | -1.1% (inactive) | -58.9% (inactive) | 98 | 1.24 | 1.4 | -0.331 | -0.624% (inactive) | -0.462 (inactive) | -3.7e-05 (inactive) | 0.00549 (inactive) | inactive | -9.85% (inactive)
COc1cc(S(=O)(=O)N2CCN(c3ccc(F)cc3)CC2)ccc1Cl | 609 | -2.2% (inactive) | -32.9% (inactive) | 124 | -0.486 | -0.838 | 0.956 | -7.67% (inactive) | -0.449 (inactive) | -4.1e-05 (inactive) | 0.00423 (inactive) | inactive | -4.27% (inactive)
Cc1ccc(N2C(=O)c3sc4nnc(C)c(=O)n4c3C2=O)cc1 | 637 | 1.3% (inactive) | -129% (inactive) | 144 | 0.278 | 1.58 | -1.15 | -7.86% (inactive) | -0.478 (inactive) | -4e-05 (inactive) | 0.00581 (inactive) | inactive | 2.4% (inactive)
CSc1cc(C)nc(N(C)C(C)=O)n1 | 672 | -1.4% (inactive) | -9.4% (inactive) | 145 | -2.7 | 1.16 | 0.496 | 5.35% (inactive) | -0.421 (inactive) | -5.5e-05 (inactive) | 0.00511 (inactive) | inactive | -6.47% (inactive)
O=C(O)C(O)c1ccco1 (stereo unspecified) | 365 | -6.1% (inactive) | -95% (inactive) | 150 | 0.761 | 0.00341 | -0.65 | -4.59% (inactive) | -0.43 (inactive) | -9.9e-05 (inactive) | 0.00449 (inactive) | inactive | -5.52% (inactive)
COc1cccc(OC)c1C(=O)Nc1nc2ccc(S(C)(=O)=O)cc2s1 | 388 | -2.4% (inactive) | -8.7% (inactive) | 109 | 0.854 | 0.658 | -1.02 | 6.04% (inactive) | -0.409 (inactive) | -1e-05 (inactive) | 0.00408 (inactive) | inactive | 19.4% (inactive)
Cc1nnc2n(-c3ccccc3)c(=O)c3c4c(sc3n12)COC(C)(C)C4 | 526 | -14.8% (inactive) | -32.4% (inactive) | 98.4 | 0.218 | -0.0554 | -0.749 | 24% (inactive) | -0.48 (inactive) | 2.3e-05 (inactive) | 0.00589 (inactive) | inactive | 38.4% (inactive)
O=C(O)c1ccnc(C(=O)O)c1 | 585 | -4.6% (inactive) | -82% (inactive) | 145 | 0.403 | 0.277 | 1 | -4.59% (inactive) | -0.434 (inactive) | -0.000101 (inactive) | 0.00626 (inactive) | inactive | 24.1% (inactive)
CC1(C)Cc2c(c(N3CCOCC3)nc3snc(Br)c23)CO1 | 489 | -4.5% (inactive) | -99.5% (inactive) | 130 | -1.77 | 2.53 | -2.36 | 5.42% (inactive) | -0.502 (inactive) | -1.8e-05 (inactive) | 0.00473 (inactive) | inactive | 2.33% (inactive)
Cc1ccc(C(=O)C2C(c3cccs3)NC(=O)NC2(O)C(F)(F)F)cc1 (stereo unspecified) | 716 | -7.3% (inactive) | -170% (inactive) | 142 | -0.552 | -0.778 | 0.548 | -4.27% (inactive) | -0.482 (inactive) | -7.6e-05 (inactive) | 0.00668 (inactive) | inactive | -6.21% (inactive)
CCOC(=O)CSc1nnc(C)c(=O)[nH]1 | 670 | -5.5% (inactive) | -201% (inactive) | 163 | -0.66 | 0.692 | 1.49 | -16.8% (inactive) | -0.476 (inactive) | -4.6e-05 (inactive) | 0.0066 (inactive) | inactive | -3.91% (inactive)
Cn1c(=O)n(CC(=O)Nc2ccccc2)c2ccccc21 | 382 | -4.5% (inactive) | -15.2% (inactive) | 152 | -0.194 | 0.676 | -0.438 | 22.3% (inactive) | -0.453 (inactive) | -0.000119 (inactive) | 0.0039 (inactive) | inactive | -5.61% (inactive)
CCCc1nc2n[nH]c(N)c2c2c1COC(C)(C)C2 | 597 | -4% (inactive) | -13.2% (inactive) | 168 | -0.7 | -1.13 | 1.4 | -11.9% (inactive) | -0.369 (inactive) | -3.1e-05 (inactive) | 0.00478 (inactive) | inactive | 10.6% (inactive)
O=C(O)C1CC(=O)N(Cc2cccs2)C1 (stereo unspecified) | 557 | -4.7% (inactive) | -73.2% (inactive) | 165 | 0.677 | 0.857 | -1.54 | 17.8% (inactive) | -0.404 (inactive) | -3e-05 (inactive) | 0.00636 (inactive) | inactive | -9.05% (inactive)
CCOC(=O)C(O)(C1C(=O)CC(C)(C)CC1=O)C(F)(F)F (stereo unspecified) | 681 | -12.6% (inactive) | -174% (inactive) | 160 | -0.979 | 0.326 | 3.57 | -9.53% (inactive) | -0.44 (inactive) | -4.6e-05 (inactive) | 0.00523 (inactive) | inactive | 3.71% (inactive)
O=C(CN1C(=O)c2ccccc2S1(=O)=O)NCCSCc1ccco1 | 373 | -5.5% (inactive) | -25.2% (inactive) | 142 | 0.363 | 0.199 | 0.301 | 20.2% (inactive) | -0.457 (inactive) | -0.000137 (inactive) | 0.00395 (inactive) | inactive | -7.41% (inactive)
NC(=O)C1CCN(CCC(=O)Nc2ccc(Br)cc2)CC1 | 619 | -14.3% (inactive) | -30.8% (inactive) | 163 | 0.663 | -1.51 | 0.0444 | 7.42% (inactive) | -0.426 (inactive) | -5.4e-05 (inactive) | 0.00492 (inactive) | inactive | 44% (inactive)
COc1cc2nc(-c3ccccc3)nc(N3CCCC3)c2cc1OC | 397 | -11.2% (inactive) | -164% (inactive) | 154 | 0.13 | -0.48 | 0.0689 | 1.42% (inactive) | -0.433 (inactive) | -0.000105 (inactive) | 0.00381 (inactive) | inactive | 17.6% (inactive)
COCCNc1ncnc2c1cnn2-c1ccc(Cl)cc1 | 534 | -25.3% (inactive) | 11.8% (inactive) | 184 | 1.76 | -0.928 | -0.638 | 23.4% (inactive) | -0.429 (inactive) | -5.8e-05 (inactive) | 0.00652 (inactive) | inactive | 6.55% (inactive)
CC(C)(C)C1=Nn2c(nnc2C2CCCCC2)SC1 | 802 | -5.9% (inactive) | -150% (inactive) | 189 | 0.781 | 1.46 | 0.611 | 2.46% (inactive) | -0.452 (inactive) | -7.5e-05 (inactive) | 0.00451 (inactive) | inactive | 3.81% (inactive)
Cc1cccc(-n2ncc3c(NCCN4CCOCC4)ncnc32)c1 | 596 | -8.2% (inactive) | 0.1% (inactive) | 156 | -0.984 | 1.25 | -0.89 | -2.59% (inactive) | -0.397 (inactive) | -2.6e-05 (inactive) | 0.00826 (inactive) | inactive | 34% (inactive)
O=c1cc(N2CCCCC2)nc2n1CCCS2 | 568 | 2.3% (inactive) | 20.6% (inactive) | 149 | 0.266 | -0.928 | -0.473 | 29.7% (inactive) | -0.39 (inactive) | -1.9e-05 (inactive) | 0.00586 (inactive) | inactive | 33.9% (inactive)
CC1(C(=O)CSc2ncn[nH]2)CCC(=O)O1 (stereo unspecified) | 643 | 19.2% (inactive) | 21.4% (inactive) | 93.2 | -1.6 | 1.61 | 0.596 | 7.21% (inactive) | -0.544 (inactive) | -5.7e-05 (inactive) | 0.00624 (inactive) | inactive | 29.1% (inactive)
